42 molecules from ChEMBL document CHEMBL1944567, “Synthesis, biological evaluation, and molecular modeling of chalcone derivatives as potent inhibitors of Mycobacterium tuberculosis protein tyrosine phosphatases (PtpA and PtpB)” (J Med Chem, 2012) can be followed below.

Data set [1] deals with T1, Low molecular weight protein-tyrosine phosphatase A (Mycobacterium tuberculosis) (UniProt P9WIA1).
T1 sequence (whole entry): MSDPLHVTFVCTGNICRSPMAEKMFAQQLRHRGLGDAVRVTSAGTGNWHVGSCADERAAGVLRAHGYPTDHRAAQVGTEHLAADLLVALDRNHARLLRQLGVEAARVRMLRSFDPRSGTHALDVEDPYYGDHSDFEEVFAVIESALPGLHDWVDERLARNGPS
As to the kind of experiment: Inhibition of Mycobacterium tuberculosis PTP-A using p-nitrophenyl phosphate as substrate at 25 uM measured for 10 mins by spectrofluorimetry. Summed up: (§1)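 Single-point screen at 25 μM final compound, added from 1.0 × 10−3 M DMSO stock, with recombinant Mtb PtpA or PtpB (0.4 μg/μL final) in 20 mM imidazole pH 7.0 with 40 mM pNPP. Reaction started by adding enzyme. p-Nitrophenol release read at 410 nm every min for 10 min at 37 °C. Residual activity was taken from the absorbance difference between 6 and 2 min; two experiments, each in triplicate.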

Data set [2] has as its target T2, Phosphotyrosine-protein phosphatase PTPB (Mycobacterium tuberculosis) (UniProt P96830).
T2 sequence (whole entry): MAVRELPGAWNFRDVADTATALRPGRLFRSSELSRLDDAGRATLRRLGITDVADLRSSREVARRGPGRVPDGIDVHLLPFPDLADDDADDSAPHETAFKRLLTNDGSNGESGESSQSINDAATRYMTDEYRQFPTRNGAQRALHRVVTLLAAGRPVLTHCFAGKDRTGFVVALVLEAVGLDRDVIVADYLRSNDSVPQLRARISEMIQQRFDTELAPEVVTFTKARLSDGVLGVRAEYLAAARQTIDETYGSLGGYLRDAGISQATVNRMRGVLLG
The data set can be described thus: Inhibition of Mycobacterium tuberculosis PTP-B using p-nitrophenyl phosphate as substrate at 25 uM measured for 10 mins by spectrofluorimetry. In short, it runs like this: as §1

Data set [3] addresses T3, Low molecular weight protein-tyrosine phosphatase A (Mycobacterium tuberculosis, UniProt P9WIA1).
T3 sequence (P9WIA1 whole entry): T1 sequence (whole entry)
The data set can be described thus: Inhibition of Mycobacterium tuberculosis PTP-A using p-nitrophenyl phosphate as substrate measured for 10 mins by spectrofluorimetry. In short, it runs like this: (§2)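 A410 read each minute over 10 min at 37 °C. Residual activity compared with wells without inhibitor; IC50 by linear regression of % inhibition against concentration. Triplicate, two independent experiments.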

Data set [4] can be described thus: Solubility of the compound. It counts as physicochemical.
The target in data set [5] is T4, Phosphotyrosine-protein phosphatase PTPB (Mycobacterium tuberculosis, UniProt P96830).
T4 sequence (P96830 whole entry): T2 sequence (whole entry)
As to the kind of experiment: Inhibition of Mycobacterium tuberculosis PTP-B using p-nitrophenyl phosphate as substrate measured for 10 mins by spectrofluorimetry. Summed up:
as §2

As a reminder, the inhibition is the percentage by which the read-out fell short of the control. Broadly, the IC50 is the concentration at which inhibition is half-maximal. A lower IC50 goes with inhibition by little substance. As to `Cc1ccc(/C=C/C(=O)c2ccc3ccccc3c2)o1`, the results for the inhibition in data set [1] and in data set [2] were 30% and 0%, respectively. The molecule further gave a 50% inhibitory concentration (IC50) in data set [3] of 1020 µM. Moreover, the solubility result in data set [4] was “soluble”.
The like results for `O=C(/C=C/c1ccc(-c2cc(C(F)(F)F)ccc2Cl)o1)c1ccc2c(c1)OCO2` were, in that order, 36%, 16%, 174 µM and “soluble”.
The matching figures for `COc1ccc2nc(Cl)c(/C=C/C(=O)c3ccc4c(c3)OCO4)cc2c1`: 29%, 0%, 93 µM and “soluble”.
The like results for `O=C(/C=C/c1cccc(C(F)(F)F)c1)c1ccc2c(c1)OCO2` were, in that order, 41%, 0%, 155 µM and “soluble”.
`O=C(/C=C/c1ccccc1[N+](=O)[O-])c1ccc2ccccc2c1`: the inhibition was 10% in data set [1] and 32% in data set [2]. Moreover, 54 µM corresponded to half-maximal inhibition in data set [5] (IC50). The solubility result in data set [4] is reported as “soluble”.
In the case of `COc1ccc(C(=O)/C=C/c2ccc3c(c2)OCO3)c(OC)c1`, the inhibition in data set [1] turned out to be 42%; in data set [2], 0%. Half-maximal inhibition in data set [3] (IC50) was put at 101 µM. Further, in data set [4], the solubility entry is on record as “soluble”.
The like results for `O=C(/C=C/c1ccc2ccccc2c1)c1ccc2ccccc2c1` were, in that order, 39%, 25%, 93 µM and “soluble”.
Turning to `Cc1ccc(C(=O)/C=C/c2ccc3ccccc3c2)cc1`, the inhibition in data set [1] was determined as 10%; in data set [2] it was 34%. Further, the midpoint of inhibition in data set [5], the IC50, lay at 135 µM. Besides, the solubility entry in data set [4] is reported as “soluble”.
On to `COc1ccc(/C=C/C(=O)c2ccc3ccccc3c2)cc1`, for which the results for the inhibition in data set [1] and in data set [2] were 35% and 0%, respectively. In addition, the IC50 in data set [3] is 93 µM. Also, in data set [4], the solubility result is on record as “soluble”.
On to `O=C(/C=C/c1ccccc1[N+](=O)[O-])c1ccc2c(c1)OCO2`, for which the results for the inhibition in data set [1] and in data set [2] were 0% and 43%, respectively. Further, the midpoint of inhibition in data set [5], the IC50, lay at 81 µM. Also, the solubility entry in data set [4] is on record as “soluble”.
For the molecule `O=C(/C=C/c1cccc2ccccc12)c1ccc2ccccc2c1`, the inhibition worked out at 43% in data set [1] and 0% in data set [2]. In data set [3], the IC50 worked out at 93 µM. For the same molecule, the solubility result in data set [4] was “soluble”.
The matching figures for `Cc1ccc(/C=C/C(=O)c2ccc3c(c2)OCO3)o1`: 40%, 8%, 169 µM and “soluble”.
The matching figures for `COc1cc(/C=C/C(=O)c2ccc(-n3ccnc3)cc2)ccc1OCc1ccccc1`: 38%, 0%, 102 µM and “soluble”.
The matching figures for `O=C(/C=C/c1ccc(Cl)c(Cl)c1)c1ccc2c(c1)OCO2`: 35%, 0%, 151 µM and “soluble”.
In the case of `O=C(/C=C/c1ccc(Cl)cc1Cl)c1ccc2c(c1)OCO2`, the inhibition in data set [1] amounted to 27%; in data set [2], 0%. The half-maximal inhibitory concentration (IC50) in data set [3] worked out at 407 µM. The solubility result in data set [4] is listed as “soluble”.
The like results for `COc1ccc(/C=C/C(=O)c2ccc3c(c2)OCO3)c(OC)c1OC` were, in that order, 26%, 9%, 83 µM and “soluble”.
With `O=C(/C=C/c1ccc2c(c1)OCO2)c1ccc2ccccc2c1`, the inhibition in data set [1] stood at 13%; in data set [2], 0%. For the same molecule, the solubility result in data set [4] was “soluble”.
The like results for `O=C(/C=C/c1ccc2ccccc2c1)c1ccc(Cl)c(Cl)c1` were, in that order, 9%, 18% and “soluble”.
In the case of `COc1ccc(OC)c(/C=C/C(=O)c2ccc3c(c2)OCO3)c1`, the inhibition in data set [1] was 10%; in data set [2], 0%. Besides, in data set [4], the solubility entry is “soluble”.
The matching figures for `COc1cc(/C=C/C(=O)c2ccc(Cl)s2)ccc1OCc1ccccc1`: 5%, 19% and “soluble”.
As to `O=C(/C=C/c1ccc(Br)cc1)c1ccc2c(c1)OCO2`, the inhibition in data set [1] turned out to be 37%; in data set [2], 9%. Moreover, in data set [3], half-maximal inhibition (IC50) required 66 µM. Further, the solubility entry in data set [4] is listed as “soluble”.
As to `COc1cc(/C=C/C(=O)c2ccc3ccccc3c2)ccc1OCc1ccccc1`, the inhibition worked out at 5% in data set [1] and 0% in data set [2]. In data set [4], the solubility result is reported as “soluble”.
The matching figures for `O=C(/C=C/c1c(Cl)cccc1Cl)c1ccc2c(c1)OCO2`: 13%, 0% and “soluble”.
The matching figures for `O=C(/C=C/c1ccc(C(F)(F)F)cc1)c1ccc2c(c1)OCO2`: 7%, 0% and “soluble”.
The like results for `O=C(/C=C/c1ccc(F)cc1)c1ccc2c(c1)OCO2` were, in that order, 0%, 0% and “soluble”.
As to `N#Cc1ccc(/C=C/C(=O)c2ccc3ccccc3c2)cc1`, the inhibition in data set [1] was 21%; in data set [2], 20%. In data set [4], the solubility result is given as “soluble”.
The like results for `O=C(/C=C/c1ccccc1)c1ccc2c(c1)OCO2` were, in that order, 0%, 0% and “soluble”.
The matching figures for `O=C(/C=C/c1ccccc1F)c1ccc2ccccc2c1`: 23%, 0% and “soluble”.
Turning to `O=C(/C=C/c1cc(Cl)cc(Cl)c1)c1ccc2c(c1)OCO2`, the inhibition in data set [1] worked out at 14%; in data set [2] it was 0%. The solubility result in data set [4] is listed as “soluble”.
The matching figures for `COc1ccc(/C=C/C(=O)c2ccc3c(c2)OCO3)cc1OC`: 19%, 0% and “soluble”.
The matching figures for `COc1ccc(/C=C/C(=O)c2ccc3ccccc3c2)c(OC)c1OC`: 0%, 0% and “soluble”.
With `O=C(/C=C/c1ccc([N+](=O)[O-])cc1)c1ccc2c(c1)OCO2`, the inhibition stood at 35% in data set [1] and 10% in data set [2]. Besides, the midpoint of inhibition in data set [3], the IC50, lay at 74 µM. Moreover, in data set [4], the solubility result is recorded as “soluble”.
`O=C(/C=C/c1cccs1)c1ccc2ccccc2c1`: the inhibition in data set [1] worked out at 15%; in data set [2], 0%. Besides, the solubility entry in data set [4] is “soluble”.
Take `COc1cccc(OC)c1/C=C/C(=O)c1ccc2ccccc2c1`: the inhibition was 40% in data set [1] and 24% in data set [2]. The IC50 in data set [3] is 214 µM. Moreover, the solubility entry in data set [4] was “soluble”.
The matching figures for `COc1cc(OC)c(/C=C/C(=O)c2ccc3ccccc3c2)c(OC)c1`: 49%, 0%, 1660 µM and “soluble”.
As to `O=C(/C=C/c1cccc([N+](=O)[O-])c1)c1ccc2ccccc2c1`, the inhibition in data set [1] is 12%; in data set [2], 7%. In addition, the solubility result in data set [4] is “soluble”.
The matching figures for `COc1cccc(C(=O)/C=C/c2ccc3ccccc3c2)c1`: 0%, 0% and “soluble”.
As to `O=C(/C=C/c1ccc(Cl)cc1)c1ccc2c(c1)OCO2`, the inhibition in data set [1] amounted to 38%; in data set [2], 0%. In data set [3], the midpoint of inhibition, the IC50, lay at 117 µM. In data set [4], the solubility result is recorded as “soluble”.
Turning to `COc1ccc(OC)c(/C=C/C(=O)c2ccc3ccccc3c2)c1`, the inhibition in data set [1] is 22%; in data set [2], 0%. Further, in data set [4], the solubility entry was “soluble”.
For the molecule `COc1cc(/C=C/C(=O)c2ccc(Br)cc2)ccc1OCc1ccccc1`, the figures for the inhibition in data set [1] and in data set [2] were 63% and 0%, respectively. Besides, the IC50 in data set [3] stood at 302 µM. In data set [4], the solubility entry is given as “soluble”.
For `CCCCOc1ccc(/C=C/C(=O)c2ccc3c(c2)OCO3)cc1`, the inhibition in data set [1] is 11%; in data set [2], 0%. Moreover, the solubility result in data set [4] is listed as “soluble”.
`O=C(/C=C/c1ccc2ccccc2c1)c1ccc(-n2ccnc2)cc1`: the inhibition came out at 40% in data set [1] and 0% in data set [2]. Besides, the half-maximal inhibitory concentration (IC50) in data set [3] came out at 100 µM. Also, the solubility entry in data set [4] is on record as “soluble”.
